Assay results collected from several papers.
Lines come from different studies, so protocols differ.
EGFR G719S: Epidermal growth factor receptor (EGFR, Homo sapiens, UniProt P00533, G719S)
EGFR del752-759: Epidermal growth factor receptor (EGFR, Homo sapiens, UniProt P00533, del752-759)

target	effect on	action	method	tested at	quantity	result	Structure (SMILES)
EGFR G719S	cell-free assay		competition with immobilised ligand	1 µM	remaining binding	98%	NS(=O)(=O)c1cc(NC(=O)C2(c3ccccc3Cl)CC2)ccc1Oc1cccc(Cl)c1
Epidermal growth factor receptor (EGFR, Homo sapiens, UniProt P00533, L861Q)	binding			1 µM	remaining binding	81%	N[C@H]1CCN(c2nccc(-c3cnn4ncccc34)n2)C1
EGFR del752-759	cell-free assay			23.5 nM	remaining signal	87%	Cc1ccc(C(=O)Nc2ccc(CN3CCN(C)CC3)c(C(F)(F)F)c2)cc1C#Cc1cnc2cccnn12
Epidermal growth factor receptor (EGFR, Homo sapiens, UniProt P00533, T790M)	binding			1 µM	remaining binding	78%	CN(CCCC(F)(F)F)c1nccc(-c2cnn3ncccc23)n1
Epidermal growth factor receptor (EGFR, Homo sapiens, UniProt P00533, del746-750)	enzyme activity	inhibitor	radiometric	1 µM	remaining activity	15%	COc1cc2ncnc3c2cc1OCCOCCOc1c(Cl)cccc1N3
Epidermal growth factor receptor (EGFR, Homo sapiens, UniProt P00533, L858R)	cell-free assay		competition with immobilised ligand	1 µM	remaining binding	100%	CN(C)c1ncnc(-c2ccc3nc(Nc4cc(CN5CCN(C(=O)CC(F)(F)F)CC5)ccn4)[nH]c3c2)c1Cl
EGFR del752-759	binding			1 µM	remaining binding	97%	C[C@H]1CCN(c2nccc(-c3cnn4ncccc34)n2)C1
Epidermal growth factor receptor (EGFR, Homo sapiens, UniProt P00533, A750P/del747-749)	cell-free assay		competition with immobilised ligand	1 µM	remaining binding	100%	COc1cc(-c2cn(C3CCc4c(F)cccc4N(CC(F)(F)F)C3=O)nn2)ccc1-n1cnc(C)c1 (stereo not drawn)
EGFR G719S	cell-free assay			20 µM	remaining signal	11%	Nc1ncnc2occ(-c3ccc(NC(=O)Nc4cc(C(F)(F)F)ccc4F)cc3)c12
